APJ agonist – APJ receptor agonism. CHO-K1 APJ PathHunter beta-arrestin, luminescence; 0% DMSO wells, 100% apelin. activation, % at 20 µM. 0.11% of 330,000 active. AID 2520;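 active = activation more than six SD over the plate average, tested at 20 µM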
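Assay system – PathHunter CHO-K1 APJ (AGTRL-1) beta-arrestin reporter cells · Compound – one dose, 20 µM compound, 1% DMSO · Timing – compound 90 min 25 °C, reagent 1 h · Measured by – luminescence from split beta-galactosidase complementation, Galacton Star/Emerald II substrate · Measure – beta-arrestin recruitment to APJ as agonist activity, luminescent signal · Benchmarks – DMSO vs Apelin-13 10 nM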
APJ antagonist – APJ receptor antagonism; CHO-K1 APJ beta-arrestin complementation, luminescence; inhibition, % at 20 µM; P35414; AID 2521; 0.32% of 330,000 active;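 active = inhibition above about 40% at 20 µM, limit read from the data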;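 note: cells challenged with 10 nM apelin-13 agonist together with compound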
CXCR6 inh – blocks human CXCR6 beta-arrestin recruitment | inhibition, % at 20 µM | O00574 | CHO-K1 PathHunter CXCR6 beta-arrestin, luminescence | AID 602244 | 0.36% of 360,000 active; in the data active = inhibition above about 34%, passing the limit was not always enough;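 note: antagonist mode with CXCL16 agonist at 10 nM final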
CCR6 antag – CCR6 (human) receptor antagonism; P51684; CHO-K1 CCR6 PathHunter beta-arrestin, luminescence, CCL20-stimulated; inhibition, % at 20 µM; 0.49% of 340,000 active; AID 493098;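 active = compounds whose inhibition of the agonist-driven luminescence signal at 20 µM reaches about 50%, limit read from the data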;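 note: cells stimulated with CCL20 at 14 nM final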
Target sequence (P51684 whole entry, looked up): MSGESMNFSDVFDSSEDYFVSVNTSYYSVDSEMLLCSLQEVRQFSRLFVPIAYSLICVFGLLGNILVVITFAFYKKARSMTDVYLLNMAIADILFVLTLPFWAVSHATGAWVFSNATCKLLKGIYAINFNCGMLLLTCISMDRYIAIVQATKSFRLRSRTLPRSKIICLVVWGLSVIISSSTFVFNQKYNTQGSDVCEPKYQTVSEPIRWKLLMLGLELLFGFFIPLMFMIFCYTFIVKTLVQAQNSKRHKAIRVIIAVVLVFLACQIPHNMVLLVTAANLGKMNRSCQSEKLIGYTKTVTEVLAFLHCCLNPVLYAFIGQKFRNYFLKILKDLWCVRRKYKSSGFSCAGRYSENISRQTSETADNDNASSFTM
EBI2 block – blocks human EBI2 receptor beta-arrestin signaling; 0.81% of 360,000 active; inhibition, % at 5 µM; AID 651636; EBI2 beta-arrestin recruitment, luminescence, 7a,25-OHC stimulated; P32249; in the data active = inhibition above about 38%;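 note: enzyme fragment complementation signal reports receptor beta-arrestin coupling in cells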
APJ ag confirm – confirmation of human APJ apelin receptor agonists; CHO-K1 APJ PathHunter beta-arrestin, luminescence; shares compounds with APJ agonist; activation, % at 20 µM; 10% of 310 active;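 active = activation above 40%, taking the highest of four retests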
Numbers stand for hits. A selection: hits, their analogues and other compounds. The true share with any hit is near 1.5%.

`CCCCC1=CC2=CC(=O)C(C)(OC(=O)CC)C(=O)C2=CN1c1ccccc1` (stereo not drawn) gave APJ agonist 75, APJ antagonist inactive, CXCR6 inh inactive, CCR6 antag inactive, EBI2 block inactive and APJ ag confirm inactive.
`CN(Cc1ccccc1)S(=O)(=O)c1ccc(NC(=S)NC(=O)C(C)(C)C)cc1` gave APJ agonist inactive, APJ antagonist inactive, CXCR6 inh inactive, CCR6 antag inactive and EBI2 block inactive.
Screening CCC(=O)NC(c1ccc(OC)c(OC)c1)c1cc(Cl)c2cccnc2c1O (stereo not drawn) returned CXCR6 inh inactive, CCR6 antag inactive and EBI2 block inactive.
`Cc1cc2ccccn2c1C(=O)c1nc(NCc2ccco2)ncc1Cl` gave APJ agonist 40, APJ antagonist inactive, CXCR6 inh inactive, CCR6 antag inactive, EBI2 block inactive and APJ ag confirm inactive.
CCCc1cc(C(=O)Nc2sc3c(c2C(=O)OCC)CCCC3)no1 was read as APJ agonist 68, APJ antagonist inactive, CXCR6 inh inactive, CCR6 antag inactive, EBI2 block inactive and APJ ag confirm inactive.
`CCOC(=O)N1CCN(C(=O)c2ccc(Cn3c(=S)[nH]c4cc5c(cc4c3=O)OCO5)cc2)CC1` gave APJ agonist 23, APJ antagonist inactive, CXCR6 inh inactive, CCR6 antag inactive, EBI2 block inactive and APJ ag confirm inactive.
For Cc1ccc(C)c2[nH]c(=O)c(CCNC(=O)c3cc4ccccc4o3)cc12 the results were APJ agonist 12, APJ antagonist inactive, CXCR6 inh inactive, CCR6 antag inactive, EBI2 block inactive and APJ ag confirm inactive.
CCn1ccnc1CN(C)Cc1cn(C)nc1-c1ccccc1F was read as APJ agonist inactive, APJ antagonist inactive, CXCR6 inh inactive, CCR6 antag inactive and EBI2 block inactive.
For CC(=O)NS(=O)(=O)c1ccc(NS(=O)(=O)c2ccc3ccccc3c2)cc1 the results were APJ agonist inactive, APJ antagonist inactive, CXCR6 inh inactive, CCR6 antag inactive and EBI2 block inactive.
For Cc1ccc(Cl)cc1NC(=O)c1cc2ccccc2cc1O the results were APJ agonist 22, APJ antagonist inactive, CXCR6 inh inactive, CCR6 antag inactive, EBI2 block inactive and APJ ag confirm inactive.
Screening Cc1ccc(-c2nn(-c3ccccc3)cc2/C=N/NC(=O)c2ccc(Br)o2)cc1 returned APJ agonist 13, APJ antagonist inactive, CXCR6 inh inactive, CCR6 antag inactive, EBI2 block inactive and APJ ag confirm inactive.
COc1cccc(N2CCN(c3ncnc4c3[nH]c3ccccc34)CC2C)c1 (stereo not drawn) was read as APJ agonist 19, APJ antagonist inactive and APJ ag confirm 41.
Screening Cc1ccc(-n2nnc3c(=O)oc4ccccc4c32)cc1 returned APJ agonist 32, APJ antagonist inactive, CXCR6 inh inactive, CCR6 antag inactive, EBI2 block inactive and APJ ag confirm inactive.
For CCN1CCN(C(c2ccccc2)c2nnnn2Cc2ccc(OC)cc2)CC1 (stereo not drawn) the results were APJ agonist inactive, APJ antagonist inactive, CXCR6 inh inactive, CCR6 antag inactive and EBI2 block inactive.
For COc1ccc(/C(N)=N/OC(=O)c2ccc(OC)c([N+](=O)[O-])c2)cc1OC the results were APJ agonist 18, APJ antagonist inactive, CXCR6 inh inactive, CCR6 antag inactive, EBI2 block inactive and APJ ag confirm inactive.
Screening CCC(=O)N1CCC2(CC1)Oc1ccc(Cl)cc1C(=O)C21CC(c2ccccc2)=NO1 (stereo not drawn) returned APJ agonist inactive, APJ antagonist inactive, CXCR6 inh inactive, CCR6 antag inactive and EBI2 block inactive.
`Nc1c(C(O)(C(F)(F)F)C(F)(F)F)cc(C(O)(C(F)(F)F)C(F)(F)F)c2ccccc12` gave APJ agonist 50, APJ antagonist inactive, CXCR6 inh inactive, CCR6 antag inactive, EBI2 block inactive and APJ ag confirm inactive.
For COc1ccc2[nH]c(=O)c(C(c3nnnn3C3CCCCC3)N3CCN(C)CC3)cc2c1 (stereo not drawn) the results were APJ agonist inactive, APJ antagonist inactive, CXCR6 inh inactive, CCR6 antag inactive and EBI2 block inactive.
C[C@H](CO)N1C[C@H](C)[C@@H](CN(C)S(C)(=O)=O)Oc2ccc(NC(=O)CCN3CCOCC3)cc2C1=O was read as APJ agonist inactive, APJ antagonist inactive, CXCR6 inh inactive, CCR6 antag inactive and EBI2 block inactive.

Compound activity (PubChem BioAssay)
